The source of these data is PMC3968794 (Bioorganic & medicinal chemistry, 2013).

Where two headings read alike, the source gives them in different places. Bounds are passed on as bounds.

The subject of data set [1] is tubulin. Conditions: read-out: Inhibition of tubulin polymerization IC50; cell-free assay; ref [61]; cited from earlier work.
The subject of data set [2] is tubulin. The data set can be described thus: Inhibition of tubulin assembly. The class given is biochemical. To be noted: read-out: Inhibition of tubulin polymerization IC50; cell-free assay, tubulin purified from calf brain. An outline of the steps:
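Calf-brain tubulin; test compound mixtures held on ice 15 min, then GTP added from a 2.5 mM stock. Samples equilibrated at 0 °C for 8 min in the spectrophotometer, then read at 350 nm every 30 s for 3800 s. Temperature program: 0 °C for 100 s, 38 °C for 120 s, 31 °C until 2600 s, then 0 °C to the end.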

Data set [3] deals with SK-OV-3, NCI-H460 and DU-145 human cancer cell lines. The experiment in a line: SRB cytotoxicity assay, three human cancer cell lines stated together. The class given is cell-based. An outline of the steps:
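Sulforhodamine B growth-inhibition assay (NCI standard method). Cells were grown in RPMI1640 with 5% fetal bovine serum and 1% gentamicin, then plated and incubated 24 h. Serial dilutions of test compound were added, with 48 h exposure. Cells were fixed with trichloroacetic acid, stained with SRB, and read by optical density. GI50 (concentration halving net protein increase) was calculated from OD data.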
For orientation: In SRB staining, fixed cells bind dye roughly in proportion to their protein.

In general, IC50 refers to the concentration needed to halve the response being measured. In the case of `COc1ccc(/C=C\c2cc(OC)c(OC)c(OC)c2)cc1OP(=O)(O)O` [CA4P, combretastatin A-4P], the IC50 in data set [1] was > 40 µM.
As for `COc1ccc(C2=CCCCc3c2ccc(OC)c3OC)cc1OC` [Compound 35, 1,2-Dimethoxy-5-(3,4-dimethoxyphenyl)-benzocyclohept-5-ene], the IC50 in data set [2] was > 40 µM.
`COc1cc2c(c(OC)c1O)CCCC=C2c1cc(OC)c(OC)c(OC)c1` [Compound 38, 1,3-Dimethoxy-2-hydroxy-5-(3′,4′,5′-trimethoxyphenyl)-benzocyclohept-5-ene]: the IC50 in data set [2] is > 40 µM.
One may read the GI50 as the concentration giving 50% growth inhibition. For the compound `COc1ccc2c(c1O)CCCC=C2c1cc(OC)c(OC)c(OC)c1` [Compound 39, 1-Hydroxy-2-methoxy-5-(3′,4′,5′-trimethoxyphenyl)-benzocyclohept-5-ene], in data set [3] (Homo sapiens, read-out: GI50 (cytotoxicity)), the GI50 is < 0.0001 µM.
Regarding `COc1cc(C2=CCCCc3ccccc32)cc(OC)c1OC` [Compound 41, 5-(3,4,5-trimethoxyphenyl)-benzocyclohept-5-ene], the IC50 in data set [2] was > 40 µM.
For the compound `COc1cc(C2=CCCCc3c2cc(OC)c(OC)c3O)cc(OC)c1OC` [Compound 43, 1-Hydroxy-2,3-dimethoxy-5-(3′,4′,5′-trimethoxyphenyl)-benzocyclohept-5-ene], in data set [2], the IC50 is > 40 µM.
Turning to `COc1cc(C2=CCCCc3c2ccc(OC)c3OP(=O)(O)O)cc(OC)c1OC` [Compound 44, Disodium 2-Methoxy-5-(3′,4′,5′-trimethoxyphenyl)-benzocyclohept-5-ene-1-phosphate], the IC50 in data set [2] is > 40 µM.
Take `COc1ccc2c(c1NC(=O)[C@@H](N)CO)CCCC=C2c1cc(OC)c(OC)c(OC)c1.Cl` [Compound 48, 1-(L-ser)amido-5-(3′,4′,5′-trimethoxyphenyl)-2-methoxy-benzocyclohept-5-ene hydrochloride]: the “Cytotoxicity (in words)” value in data set [3] (three human cancer cell lines) was “inactive in terms of cytotoxicity”.
